This note sets out measurements from ChEMBL document CHEMBL3600321, “Synthesis and antifungal evaluation of head-to-head and head-to-tail bisamidine compounds” (Bioorg Med Chem, 2015).

The test system of data set [1] is Candida albicans. As to the kind of experiment: Antifungal activity against Candida albicans WTBF-50 by microbroth dilution method. Format: functional. In outline: (§1)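 CLSI microbroth dilution in RPMI 1640 with L-glutamine. MIC values are geometric means of three independent assays.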
In a further data set the test system is Pichia kudriavzevii. As to the kind of experiment: Antifungal activity against Candida krusei WTBF-51 by microbroth dilution method. Format: functional. (In broth dilution the organism is exposed to a series of concentrations in liquid medium.)
The test system of another data set is Nakaseomyces glabratus. The experiment in a line: Antifungal activity against Candida glabrata ATCC 90030 WTBF-86 by microbroth dilution method. Format: functional. In outline:
as §1

A further data set concerns Candida parapsilosis. The experiment in a line: Antifungal activity against Candida parapsilosis ATCC 90018 WTBF-88 by microbroth dilution method. Format: functional. As to conditions: Lodderomyces parapsilosis. The method, boiled down: as §1
The next data set concerns Cryptococcus neoformans. As to the kind of experiment: Antifungal activity against Cryptococcus neoformans Cn18 (Serotype C) WTBF-106 by microbroth dilution method. Format: functional. In outline:
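Microbroth dilution per the CLSI protocol, run in Sabouraud Dextrose Broth in place of RPMI. MIC values are geometric means of three independent assays.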

The next data set concerns HeLa. The experiment in a line: Cytotoxicity against human HeLa cells assessed as cell viability after 72 hrs by MTS assay. Format: cell-based.
The subject of data set [2] is Candida albicans. As to the kind of experiment: Fungicidal activity against Candida albicans WTBF-50 assessed as decrease in number of viable cells measured within 4 to 24 hrs. Format: functional, organism-based. The method, boiled down: (§2)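 C. albicans was grown in RPMI at 37 °C to OD600 of about 1. […] Samples taken at intervals were serially diluted and plated on Sabouraud agar, and cfu/ml was counted.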

A short description of data set [3]: Metabolic stability in liver microsomes (unknown origin). Format: ADME. For orientation: Microsomes from liver hold many membrane-bound enzymes, among them those of drug oxidation.
The subject of data set [4] is Candida albicans. The experiment in a line: Fungicidal activity against Candida albicans WTBF-50 assessed as inhibition of DNA and RNA biosynthesis after 90 mins by [3H]-adenine incorporation assay. Format: functional, organism-based. In outline:
(§3)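 C. albicans was grown in RPMI at 37 °C to OD600 of about 1, then mixed with 2-fold serial dilutions of compound and one 3H precursor at 10 μCi/ml final. Incubation ran 90 min at 37 °C, about one doubling. TCA precipitate was filter-collected and scintillation-counted. Each concentration was tested in triplicate. Incorporation relative to untreated control was fitted with a four-parameter curve to give the IC50.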

The subject of data set [5] is Candida albicans. The experiment in a line: Fungicidal activity against Candida albicans WTBF-50 assessed as log10 reduction in CFU/ml at 1 x MIC measured within 24 hrs. Format: functional. The method, boiled down: as §2
In data set [6] the test system is Candida albicans. As to the kind of experiment: Fungicidal activity against Candida albicans WTBF-50 assessed as log10 reduction in CFU/ml at 2 x MIC measured within 24 hrs. Format: functional. In outline: as §2
For data set [7], the system named is Candida albicans. As to the kind of experiment: Fungicidal activity against Candida albicans WTBF-50 assessed as inhibition of RNA biosynthesis after 90 mins by [3H]-uridine incorporation assay. Format: functional, organism-based. In outline:
as §3

For data set [8], the system named is Candida albicans. As to the kind of experiment: Fungicidal activity against Candida albicans WTBF-50 assessed as inhibition of protein biosynthesis after 90 mins by [3H]-leucine incorporation assay. Format: functional, organism-based. The method, boiled down: as §3
Data set [9] concerns Candida albicans. The experiment in a line: Fungicidal activity against Candida albicans WTBF-50 assessed as inhibition of cell wall biosynthesis after 90 mins by [3H]-glucosamine incorporation assay. Format: functional, organism-based. The method, boiled down: as §3
Data set [10] has as its system Candida albicans. As to the kind of experiment: Fungicidal activity against Candida albicans WTBF-50 assessed as inhibition of lipid biosynthesis after 90 mins by [3H]-acetate incorporation assay. Format: functional, organism-based. In outline:
as §3

The test system of data set [11] is Candida albicans. As to the kind of experiment: Fungicidal activity against Candida albicans WTBF-50 assessed as log10 reduction in CFU/ml at 4 x MIC measured within 4 hrs. Format: functional. In outline:
as §2

Data set [12] has as its system Candida albicans. As to the kind of experiment: Ratio of IC50 for inhibition of RNA biosynthesis in Candida albicans WTBF-50 by [3H]-uridine incorporation assay to IC50 for inhibition of DNA and RNA biosynthesis in Candida albicans WTBF-50 by [3H]-adenine incorporation assay. Format: functional. The method, boiled down: (§4)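 The ratio was formed from IC50 values of the 3H-precursor incorporation assay: C. albicans at OD600 of about 1 in RPMI, serial compound dilutions, 10 μCi/ml final label, 90 min at 37 °C. TCA precipitate was scintillation-counted, triplicates were run, and IC50 came from a four-parameter fit.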

Data set [13] has as its system Candida albicans. The experiment in a line: Ratio of IC50 for inhibition of cell wall biosynthesis in Candida albicans WTBF-50 by [3H]-glucosamine incorporation assay to IC50 for inhibition of DNA and RNA biosynthesis in Candida albicans WTBF-50 by [3H]-adenine incorporation assay. Format: functional. In outline: as §4
For data set [14], the system named is Candida albicans. The experiment in a line: Binding affinity to DNA in Candida albicans WTBF-50 at 4 x MIC after 30 mins by Syto9 dye-based fluorescence microscope with DAPI filter analysis. The method, boiled down: (§5)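 An exponential C. albicans culture was treated for 30 min with bisamidine at 4× MIC or with 33 μM Syto9. Fluorescence microscopy used the DAPI channel for the bisamidine and the GFP channel for Syto9, at 400× magnification.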

The test system of data set [15] is Candida albicans. The experiment in a line: Binding affinity to DNA in Candida albicans WTBF-50 at 4 x MIC after 30 mins by Syto9 dye-based fluorescence microscope with GFP filter analysis. The method, boiled down:
as §5

The subject of data set [16] is Candida albicans. As to the kind of experiment: Fungicidal activity against Candida albicans WTBF-50 assessed as log10 reduction in CFU/ml at 1 x MIC measured within 4 hrs. Format: functional. The method, boiled down: as §2

The source made the active and inactive calls. The rule behind the calls is not given here.

On to `CC(=O)O.c1cc2cc(-c3ccc(-c4c[nH]c5cc(C6=NCCCN6)ccc45)cc3)[nH]c2cc1C1=NCCCN1`, for which the MIC was determined as 0.25 µg/mL against Candida albicans [1]; 0.25 µg/mL against Pichia kudriavzevii; 0.06 µg/mL in the data set on Nakaseomyces glabratus; 0.16 µg/mL in the data set with Candida parapsilosis; 0.98 µg/mL with Cryptococcus neoformans. Also, in the data set with HeLa, the CC50 was 2.4 µg/mL. Further, the Activity result with Candida albicans [2] was “Dose-dependent effect”; in the data set on Candida albicans [5] it was 1 log10CFU/ml; in the data set with Candida albicans [6], 4 log10CFU/ml; in the data set on Candida albicans [11] it was more than 3 log10CFU/ml. The Stability result in data set [3] was “Stable”. The IC50 in the data set on Candida albicans [4] was 0.02 µg/mL; in the data set with Candida albicans [7], 0.56 µg/mL; in the data set on Candida albicans [8], 0.86 µg/mL; in the data set on Candida albicans [9], 0.87 µg/mL; in the data set on Candida albicans [10] it was not below 2 µg/mL. The “Ratio IC50” value in the data set with Candida albicans [12] was 30; with Candida albicans [13], 43.5.
As to `O=C(O)C(F)(F)F.c1cc2cc(-c3ccc(-c4cc5ccc(C6=NCCN6)cc5[nH]4)cc3)[nH]c2cc1C1=NCCN1`, the MIC amounted to 10.1 µg/mL against Candida albicans [1]; 4 µg/mL with Pichia kudriavzevii; 0.25 µg/mL against Nakaseomyces glabratus; 0.63 µg/mL in the data set on Candida parapsilosis; 2 µg/mL against Cryptococcus neoformans. The CC50 with HeLa was determined as 32.5 µg/mL. Besides, the Stability result in [3] is on record as “Stable”. Moreover, the outcome in the data set on Candida albicans [14] and in the data set with Candida albicans [15] was Active.
`O=C(O)C(F)(F)F.c1cc2cc(-c3ccc(-c4cc5ccc(C6=NCCCN6)cc5[nH]4)cc3)[nH]c2cc1C1=NCCCN1`: the MIC came to 0.25 µg/mL in the data set with Candida albicans [1]; 0.13 µg/mL in the data set on Pichia kudriavzevii; 0.06 µg/mL against Nakaseomyces glabratus; 0.1 µg/mL with Candida parapsilosis; 0.08 µg/mL against Cryptococcus neoformans. For the same compound, the CC50 in the data set with HeLa amounted to 4 µg/mL. In addition, the figures for the Activity entry in the data set with Candida albicans [2], in the data set with Candida albicans [11] and with Candida albicans [16] were “Dose-dependent effect”, more than 3 log10CFU/ml and 3 log10CFU/ml, respectively. Further, in data set [3], the Stability entry is “Stable”. Moreover, the IC50 is 0.01 µg/mL with Candida albicans [4]; 0.32 µg/mL in the data set with Candida albicans [7]; 0.59 µg/mL in the data set on Candida albicans [8]; 0.59 µg/mL in the data set with Candida albicans [9]; not below 2 µg/mL with Candida albicans [10]. For the same compound, the figures for the “Ratio IC50” value with Candida albicans [12] and with Candida albicans [13] were 30 and 59, respectively.

One may read the MIC as the lowest concentration that inhibits growth of the organism. Read a low MIC as greater potency. By CC50 is commonly meant the concentration that lowers cell viability or growth by half. For orientation: IC50 means the concentration needed to halve the response being measured.
